The source made the active and inactive calls. The calls are words filed in the database; no cut-off is given here. *1 amine or outer side, *2 acyl side, *3 side chain or, on linkers, in order; H or OH if unused. Where a SMILES comes first, the peptide text is derived from it. [ ]: non-standard residue; d: D form. The star is where a group is joined. X1 = CN(C)c1ccc2c(c1)C(=O)N(C[C@H](N[*:1])C(=O)[*:2])C2=O; X2 = CN(C)c1ccc2cc(C(=O)O)c(C(=O)*)cc2c1; X3 = CN(C)c1ccc(CC(=O)*)c(C(=O)O)c1; Dap = NC[C@H](N)C(=O)O
Columns and labels:
Type in all cases: cell-based
[1] = molecular target: T1, HLA class II histocompatibility antigen, DRB1-15 beta chain (Homo sapiens, UniProt P01903+P01911, A100R/D57E/F55L/F60I/F76Y/I96L/L162R/M171V/P40L/Q125E/R42F/V115G/Y59C); assay: Displacement of biotin-HA from recombinant soluble HLA-DR1 expressed in […] at acidic pH by ELISA
[2] = molecular target: T1, HLA class II histocompatibility antigen, DRB1-15 beta chain; assay: Displacement of biotin-HA from recombinant soluble HLA-DR1 expressed in […] by ELISA
[3] = molecular target: HLA class II histocompatibility antigen, DRB1-15 beta chain (Homo sapiens) (UniProt P01911); assay: Binding affinity to recombinant soluble HLA-DR1 expressed in […] assessed as relative fluorescence intensity by fluorescence spectral assay
[4] = molecular target: HLA class II histocompatibility antigen, DRB1-15 beta chain (Homo sapiens) (UniProt P01911); assay: Binding affinity to recombinant soluble HLA-DR1 expressed in […] assessed as fluorescence lifetime by fluorescence lifetime imaging microscopy
[5] = molecular target: HLA class II histocompatibility antigen, DRB1-15 beta chain (Homo sapiens) (UniProt P01911); assay: Activation of HLA-DR1 positive B cells assessed as IL2 secretion
How it was run: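 HLA-DR1-positive B cells were pulsed with peptide and used as antigen-presenting cells for the HLA-DR1-restricted, HA-specific HA1.7 T cell hybridoma. Activation was read as IL-2 secretion in a thymidine incorporation bioassay, in c.p.m. Triplicate measurements, with SD shown.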

[6] = molecular target: HLA class II histocompatibility antigen, DRB1-15 beta chain (Homo sapiens) (UniProt P01911); assay: Binding affinity to recombinant soluble HLA-DR1 expressed in human T2 cells assessed as increase in fluorescence lifetime at 1 uM by fluorescence lifetime imaging microscopy

IC50 [1] | IC50 [2] | Activity [3] | Time [4] | SMILES | further results
28 nM |  |  |  | CSCC[C@H](NC(=O)[C@H](CO)NC(=O)[C@H](CCCN=C(N)N)NC(=O)[C@H](CNC(=O)Cc1ccc(N(C)C)cc1C(=O)O)NC(C)=O)C(=O)N[C@@H](C)C(=O)N[C@@H](C)C(=O)N[C@@H](C)C(=O)N[C@@H](C)C(=O)N[C@@H](CC(C)C)C(=O)O (Ac-[Dap](X3)RSMAAAAL-OH) | 
4 nM | 4 nM | 599 cps/nM | 0.82 nanoseconds | CSCC[C@H](NC(=O)[C@H](CO)NC(=O)[C@H](CCCNC(=N)N)NC(=O)[C@@H](N)CN1C(=O)c2ccc(N(C)C)cc2C1=O)C(=O)N[C@@H](C)C(=O)N[C@@H](C)C(=O)N[C@@H](C)C(=O)N[C@@H](C)C(=O)N[C@@H](CC(C)C)C(=O)O (H-[X1]RSMAAAAL-OH) | Activity [6]: Active
27 nM |  |  |  | CSCC[C@H](NC(=O)[C@H](CO)NC(=O)[C@H](CCCNC(=N)N)NC(=O)[C@H](CNC(=O)c1cc2cc(N(C)C)ccc2cc1C(=O)O)NC(C)=O)C(=O)N[C@@H](C)C(=O)N[C@@H](C)C(=O)N[C@@H](C)C(=O)N[C@@H](C)C(=O)N[C@@H](CC(C)C)C(=O)O (Ac-[Dap](X2)RSMAAAAL-OH) | 

The remaining lines, values behind:

SMILES | IC50 [1] | IC50 [2] | Activity [3] | Time [4] | further results
C[C@@H](O)[C@H](NC(=O)[C@H](CCC(=O)O)NC(=O)[C@@H](N)CN1C(=O)c2ccc(N(C)C)cc2C1=O)C(=O)N[C@@H](CC(=O)O)C(=O)N[C@@H](CCCCN)C(=O)N[C@@H](CC(=O)O)C(=O)N[C@@H](CCCCN)C(=O)N[C@@H](CO)C(=O)N[C@@H](CCCN=C(N)N)C(=O)O (H-[X1]ETDKDKSR-OH) |  | > 10000 nM |  |  | 
CC(C)C[C@H](NC(=O)[C@H](CCCCN)NC(=O)[C@H](CC(C)C)NC(=O)[C@@H](NC(=O)[C@H](CC(N)=O)NC(=O)[C@H](CCC(N)=O)NC(=O)[C@H](CCCCN)NC(=O)[C@@H](NC(=O)[C@H](Cc1ccc(O)cc1)NC(=O)[C@H](CCCCN)NC(=O)[C@@H]1CCCN1C(=O)[C@@H](N)CN1C(=O)c2ccc(N(C)C)cc2C1=O)C(C)C)[C@@H](C)O)C(=O)N[C@@H](C)C(=O)N[C@H](C(=O)O)[C@@H](C)O |  |  | 578 cps/nM | 0.6 nanoseconds | Activity [5]: Active
CN(C)c1ccc2c(c1)C(=O)N(C[C@H](NC(=O)OCC1c3ccccc3-c3ccccc31)C(=O)O)C2=O |  | > 1000 nM |  |  | 

Source: ChEMBL document CHEMBL1250445, “Fluorogenic probes for monitoring peptide binding to class II MHC proteins in living cells” (Nat Chem Biol, 2007)
